Experimental data from ChEMBL document CHEMBL1126267, “A novel synthesis and potent antiinflammatory activity of 4-hydroxy-2(1H)-oxo-1-phenyl-1,8-naphthyridine-3-carboxamides” (1992).

Assays:
Type in all cases: functional
Rattus norvegicus [1] = assay: Inhibition of carrageenan-induced rat's paw edema (CPE) after peroral administration of 100 mg/kg dose.; conditions: route oral
Outline: (§1)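 Male Wistar rats (about 150 g) were dosed orally with compound suspended in 5% arabic gum, 1 h before a subplantar hind-paw injection of 0.1 mL saline. The irritant was 1% zymosan for 33 or 1% λ-carrageenin for 34. Paw volume was measured by plethysmograph before dosing and at 4 h (zymosan) or 3 h (carrageenin). Swelling is relative to initial volume, as mean ± SEM. % inhibition is versus the control group's mean swelling.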

Rattus norvegicus [2] = assay: Antiinflammatory activity on Zymosan-induced rat's paw edema(ZPE) after peroral administration of 100 mg/kg dose with control swelling of 72.9%; conditions: route oral
Outline: (§2)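 Male Wistar rats weighing about 150 g were dosed orally with compound suspended in 5% arabic gum. 1 h later, 1% zymosan in 0.1 mL saline was injected subplantarly into the hind paw. Paw volume was measured by plethysmograph before dosing and 4 h after zymosan, with edema as the volume difference. Inhibition % was derived from mean swelling versus the control group.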

Rattus norvegicus [3] = assay: Antiinflammatory activity on Carrageenan rat's paw edema(CPE) after peroral administration of 100 mg/kg dose with control swelling of 64.2%; conditions: route oral
Rattus norvegicus [4] = assay: Compound was tested for the inhibition of rat reversed passive Arthus pleurisy after peroral administration of 100 mg/kg dose at 0.42 mL of exudate volume with 0.52 mL of control (injected intrapleurally); conditions: route oral
Outline: (§3)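 Male Wistar rats (about 250 g) were given compound orally before the antiserum. Under ether anesthesia, 0.2 mL rabbit anti-egg albumin antiserum was injected intrapleurally. After 30 min, egg albumin (15 mg/100 g body weight in 0.1 mL saline) was given iv. Rats were killed 4.5 h later and the thoracic cavity was rinsed with 5 mL saline. Exudate volume and infiltrated cell number were measured, with inhibition % versus controls as mean ± SEM.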

Rattus norvegicus [5] = assay: Inhibition of Zymosan-induced rat's paw edema(ZPE) after peroral administration of 100 mg/kg dose.; conditions: route oral; outline: as §1
Rattus norvegicus [6] = assay: Compound was tested for the inhibition of rat reversed passive Arthus pleurisy after peroral administration of 100 mg/kg dose at 2.23*10e6 no of cells with 2.28*10er cells of control; conditions: route oral; outline: as §3
Rattus norvegicus [7] = assay: Antiinflammatory activity on Carrageenan rat's paw edema(CPE) after peroral administration of 3 mg/kg dose with control swelling of 75.8%; conditions: route oral
Rattus norvegicus [8] = assay: Compound was tested for the inhibition of arachidonic acid-induced rat's paw edema(APE) after peroral administration of 3 mg/kg dose with control swelling of 51.6%; conditions: route oral
Outline: (§4)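 Test: arachidonic acid paw edema in male Wistar rats of about 150 g. Oral dosing in 5% arabic gum came 1 h before subplantar injection of 1% arachidonic acid sodium salt in 0.1 mL saline into the hind paw. Plethysmograph paw volume was read before dosing and 1 h post-irritant, and edema = volume difference. % inhibition was taken from mean swelling against controls.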

Rattus norvegicus [9] = assay: Antiinflammatory activity on Zymosan-induced rat's paw edema(ZPE) after peroral administration of 30 mg/kg dose with control swelling of 68.1%; conditions: route oral; outline: as §2
Rattus norvegicus [10] = assay: Compound was tested for the inhibition of arachidonic acid-induced rat's paw edema(APE) after peroral administration of 3 mg/kg dose; conditions: route oral; outline: as §4
Rattus norvegicus [11] = assay: Compound was tested for the inhibition of arachidonic acid-induced rat's paw edema(APE) after peroral administration of 30 mg/kg dose; conditions: route oral; outline: as §4
Rattus norvegicus [12] = assay: Compound was tested for the inhibition of rat reversed passive Arthus pleurisy after peroral administration of 100 mg/kg dose at 2.13*10e6 no of cells with 3.86*10e6 cells of control; conditions: route oral; outline: as §3
Rattus norvegicus [13] = assay: Antiinflammatory activity on Zymosan-induced rat's paw edema(ZPE) after peroral administration of 10 mg/kg dose with control swelling of 68.1%; conditions: route oral; outline: as §2
Rattus norvegicus [14] = assay: Compound was tested for the inhibition of Zymosan-induced rat's paw edema(ZPE) after peroral administration of 30 mg/kg dose; conditions: route oral; outline: as §2
Rattus norvegicus [15] = assay: Compound was tested for the inhibition of rat reversed passive Arthus pleurisy after peroral administration of 100 mg/kg dose at 0.08 mL of exudate volume with 0.86 mL of control (injected intrapleurally); conditions: route oral; outline: as §3
Rattus norvegicus [16] = assay: Compound was tested for the inhibition of rat reversed passive Arthus pleurisy after peroral administration of 100 mg/kg dose at 0.08+/-0.01 mL of exudate volume (injected intrapleurally); conditions: route oral; outline: as §3
Rattus norvegicus [17] = assay: Compound was tested for the inhibition of arachidonic acid-induced rat's paw edema(APE) after peroral administration of 10 mg/kg dose with control swelling of 51.6%; conditions: route oral; outline: as §4
Rattus norvegicus [18] = assay: Compound was tested for the inhibition of rat reversed passive Arthus pleurisy after peroral administration of 25 mg/kg dose at 0.4+/-0.07 mL of exudate volume (injected intrapleurally); conditions: route oral
Outline: (§5)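 Male Wistar rats (about 250 g) under ether received 0.2 mL rabbit anti-egg-albumin antiserum intrapleurally. Thirty min later they got 15 mg EA/100 g body weight in 0.1 mL saline iv. Compounds were given orally beforehand. Rats were killed 4.5 h after induction and the thoracic cavity rinsed with 5 mL saline. Exudate volume and infiltrated cell count were read as mean ± SE. % inhibition is versus control.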

Rattus norvegicus [19] = assay: Antiinflammatory activity on Carrageenan rat's paw edema(CPE) after peroral administration of 30 mg/kg dose with control swelling of 75.8%; conditions: route oral
Rattus norvegicus [20] = assay: Compound was tested for the inhibition of rat reversed passive Arthus pleurisy after peroral administration of 5 mg/kg dose at 0.73+/-0.03 mL of exudate volume (injected intrapleurally); conditions: route oral; outline: as §5
Rattus norvegicus [21] = assay: Compound was tested for the inhibition of rat reversed passive Arthus pleurisy after peroral administration of 25 mg/kg dose at 4.74+/-0.24*10e6 no of cells; conditions: route oral; outline: as §5
Rattus norvegicus [22] = assay: Compound was tested for the inhibition of rat reversed passive Arthus pleurisy after peroral administration of 100 mg/kg dose at 2.13+/-0.24*10e6 no of cells; conditions: route oral; outline: as §3
Rattus norvegicus [23] = assay: Antiinflammatory activity on Zymosan-induced rat's paw edema(ZPE) after peroral administration of 3 mg/kg dose with control swelling of 68.1%; conditions: route oral; outline: as §2
Rattus norvegicus [24] = assay: Antiinflammatory activity on Zymosan-induced rat's paw edema(ZPE) after peroral administration of 100 mg/kg dose with control swelling of 71.7%; conditions: route oral; outline: as §2
Rattus norvegicus [25] = assay: Compound was tested for the inhibition of Zymosan-induced rat's paw edema(ZPE) after peroral administration of 10 mg/kg dose; conditions: po; outline: as §2
Rattus norvegicus [26] = assay: Compound was tested for the inhibition of arachidonic acid-induced rat's paw edema(APE) after peroral administration of 10 mg/kg dose; conditions: route oral; outline: as §4
Rattus norvegicus [27] = assay: Compound was tested for the inhibition of Carrageenan rat's paw edema(CPE) after peroral administration of 3 mg/kg dose; conditions: route oral
Rattus norvegicus [28] = assay: Compound was tested for the inhibition of Zymosan-induced rat's paw edema(ZPE) after peroral administration of 3 mg/kg dose; conditions: route oral; outline: as §2
Rattus norvegicus [29] = assay: Compound was tested for the inhibition of rat reversed passive Arthus pleurisy after peroral administration of 5 mg/kg dose at 2.79 +/- 0.19*10e6 no of cells; conditions: route oral; outline: as §5
Rattus norvegicus [30] = assay: Compound was tested for the inhibition of rat reversed passive Arthus pleurisy after peroral administration of 10 mg/kg dose at 0.53+/-0.05 mL of exudate volume (injected intrapleurally); conditions: route oral; outline: as §3
Rattus norvegicus [31] = assay: Compound was tested for the inhibition of arachidonic acid-induced rat's paw edema(APE) after peroral administration of 30 mg/kg dose with control swelling of 51.6%; conditions: route oral
Rattus norvegicus [32] = assay: Compound was tested for the inhibition of rat reversed passive Arthus pleurisy after peroral administration of 10 mg/kg dose at 4.6+/-0.25*10e6 no of cells; conditions: route oral; outline: as §3
Rattus norvegicus [33] = assay: Antiinflammatory activity on Carrageenan rat's paw edema(CPE) after peroral administration of 10 mg/kg dose with control swelling of 75.8%; conditions: route oral
Rattus norvegicus [34] = assay: Compound was tested for the inhibition of rat reversed passive Arthus pleurisy after peroral administration of 100 mg/kg dose at 1.69*10e6 no of cells with 2.17*10e6 cells of control; conditions: route oral; outline: as §3
Rattus norvegicus [35] = assay: Antiinflammatory activity on Carrageenan rat's paw edema(CPE) after peroral administration of 100 mg/kg dose with control swelling of 81.0%; conditions: route oral
Rattus norvegicus [36] = assay: Compound was tested for the inhibition of rat reversed passive Arthus pleurisy after peroral administration of 100 mg/kg dose at 0.33 mL of exudate volume with 0.46 mL of control (injected intrapleurally); conditions: route oral; outline: as §3
Rattus norvegicus [37] = assay: Antiinflammatory activity on Zymosan-induced rat's paw edema(ZPE) after peroral administration of 100 mg/kg dose with control swelling of 52.2%; conditions: route oral; outline: as §2
Rattus norvegicus [38] = assay: Antiinflammatory activity on Carrageenan rat's paw edema(CPE) after peroral administration of 100 mg/kg dose with control swelling of 73.7%; conditions: route oral
Rattus norvegicus [39] = assay: Compound was tested for the inhibition of rat reversed passive Arthus pleurisy after peroral administration of 100 mg/kg dose at 1.59+/-0.13*10e6 no of cells with 2.17*10e6 cells of control; conditions: route oral; outline: as §3
Rattus norvegicus [40] = assay: Compound was tested for the inhibition of rat reversed passive Arthus pleurisy after peroral administration of 100 mg/kg dose at 0.37 mL of exudate volume with 0.46 mL of control (injected intrapleurally); conditions: route oral; outline: as §3

For `CNC(=O)c1c(O)c2cccnc2n(-c2ccccc2)c1=O`, the inhibition in vivo at 100 mg/kg (Rattus norvegicus [1]) was 21%, the Swelling (Rattus norvegicus [2]) was 65.9% and the Swelling (Rattus norvegicus [3]) was 50.7%. It also gave an inhibition in vivo at 100 mg/kg (Rattus norvegicus [4]) of 22.3%, an inhibition in vivo at 100 mg/kg (Rattus norvegicus [5]) of 9.6% and an inhibition in vivo at 100 mg/kg (Rattus norvegicus [6]) of 3.2%.

In the case of `O=C(Nc1ccncc1)c1c(O)c2cccnc2n(-c2ccccc2)c1=O`, the Swelling (Rattus norvegicus [7]) is reported as 72.1%, the Swelling (Rattus norvegicus [8]) is reported as 33% and the inhibition in vivo at 100 mg/kg (Rattus norvegicus [1]) is reported as 24.3%. It also gave a Swelling (Rattus norvegicus [9]) of 48.5%, an inhibition in vivo at 3 mg/kg (Rattus norvegicus [10]) of 36% and a Swelling (Rattus norvegicus [3]) of 48.6%. It also gave an inhibition in vivo at 30 mg/kg (Rattus norvegicus [11]) of 43.6%, an inhibition in vivo at 100 mg/kg (Rattus norvegicus [12]) of 58.6% and a Swelling (Rattus norvegicus [13]) of 54.3%. The inhibition in vivo at 100 mg/kg (Rattus norvegicus [5]) was 34.9%, the inhibition in vivo at 30 mg/kg (Rattus norvegicus [14]) was 28.8% and the inhibition in vivo at 100 mg/kg (Rattus norvegicus [15]) was 100%. For the same compound, the inhibition in vivo at 100 mg/kg (Rattus norvegicus [16]) was 100%, the Swelling (Rattus norvegicus [17]) was 25.5% and the inhibition in vivo at 25 mg/kg (Rattus norvegicus [18]) was 51.4%. The Swelling (Rattus norvegicus [19]) was 58.8%, the inhibition in vivo at 5 mg/kg (Rattus norvegicus [20]) was -3.2% and the inhibition in vivo at 25 mg/kg (Rattus norvegicus [21]) was 33.3%. For the same compound, the inhibition in vivo at 100 mg/kg (Rattus norvegicus [22]) was 58.6%, the Swelling (Rattus norvegicus [23]) was 60.6% and the Swelling (Rattus norvegicus [24]) was 46.7%. For the same compound, the inhibition in vivo at 10 mg/kg (Rattus norvegicus [25]) was 20.3%, the inhibition in vivo at 10 mg/kg (Rattus norvegicus [26]) was 50.6% and the inhibition in vivo at 3 mg/kg (Rattus norvegicus [27]) was 4.9%. The inhibition in vivo at 3 mg/kg (Rattus norvegicus [28]) was 11.9%, the inhibition in vivo at 5 mg/kg (Rattus norvegicus [29]) was 26% and the inhibition in vivo at 10 mg/kg (Rattus norvegicus [30]) was 32.9%. The Swelling (Rattus norvegicus [31]) was 29.1%, the inhibition in vivo at 10 mg/kg (Rattus norvegicus [32]) was 35.8% and the Swelling (Rattus norvegicus [33]) was 71.3%.

Work on `O=C(NC1CCN(Cc2ccccc2)CC1)c1c(O)c2cccnc2n(-c2ccccc2)c1=O` yielded an inhibition in vivo at 100 mg/kg (Rattus norvegicus [1]) of 1.2%, an inhibition in vivo at 100 mg/kg (Rattus norvegicus [34]) of 22.1% and a Swelling (Rattus norvegicus [35]) of 80.8%. The inhibition in vivo at 100 mg/kg (Rattus norvegicus [5]) was 1.7%, the inhibition in vivo at 100 mg/kg (Rattus norvegicus [36]) was 32.4% and the Swelling (Rattus norvegicus [37]) was 51.3%.

`Nc1ccc(NC(=O)c2c(O)c3cccnc3n(-c3ccccc3)c2=O)cc1` showed an inhibition in vivo at 100 mg/kg (Rattus norvegicus [1]) of 0%, a Swelling (Rattus norvegicus [38]) of 79% and a Swelling (Rattus norvegicus [2]) of 76.9%. The inhibition in vivo at 100 mg/kg (Rattus norvegicus [5]) was -5.5%.

`O=C(Nc1cnccn1)c1c(O)c2cccnc2n(-c2ccccc2)c1=O` showed an inhibition in vivo at 100 mg/kg (Rattus norvegicus [1]) of 21.2%, a Swelling (Rattus norvegicus [3]) of 50.6% and an inhibition in vivo at 100 mg/kg (Rattus norvegicus [39]) of 26.7%. It also gave an inhibition in vivo at 100 mg/kg (Rattus norvegicus [5]) of 29.6%, a Swelling (Rattus norvegicus [24]) of 50.5% and an inhibition in vivo at 100 mg/kg (Rattus norvegicus [40]) of 24.3%.

Compound `O=C(Nc1ccccn1)c1c(O)c2cccnc2n(-c2ccccc2)c1=O` has an inhibition in vivo at 100 mg/kg (Rattus norvegicus [1]) of 14.6%, a Swelling (Rattus norvegicus [3]) of 54.8% and an inhibition in vivo at 100 mg/kg (Rattus norvegicus [5]) of -13.5%. It also gave a Swelling (Rattus norvegicus [24]) of 81.4%.
